Data: article PMC8213225 (Science Advances, 2021)

Assays:
SPOP-53BP1 interaction [1] = test: Co-IP of SPOP-53BP1 interaction in 293T cells with kinase inhibitors and IR; format: cell-based; conditions: IR for 1 hour
Outline: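 293T cells (DMEM, 10% FBS) transiently transfected with tagged constructs by lipofection, pretreated with kinase inhibitors (DMSO vehicle), then irradiated and harvested 1 h later. Lysed in BC100 buffer 24 h post-transfection; FLAG-tagged proteins pulled down on anti-FLAG M2 agarose, HA-tagged with anti-HA plus protein A/G beads, overnight at 4°C. Immunoblot on nitrocellulose with ECL detection.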

SPOP-53BP1 interaction [2] = test: Co-IP of SPOP-53BP1 interaction after DNA damage; format: cell-based; conditions: DNA damage by CPT
53BP1 polyubiquitination = test: In vivo ubiquitination assay of 53BP1; format: cell-based; conditions: CPT treatment, fig. S2E
[3] = tested on: 53BP1 FFR polyubiquitination; test: In vivo ubiquitination assay of 53BP1 FFR; format: cell-based; conditions: CPT treatment, fig. S2H
BPH1 cells = test: Karyotype analysis, chromosome breaks; format: cell-based; conditions: SPOP F133V-expressing BPH1 cells, CPT 1 μM for 24 hours; largely reversed by 53BP1 co-KO
L3MBTL1 = test: Immunodepletion of PC-3 lysate with L3MBTL1 antibody; format: binding; conditions: IR 4 Gy, 1 hour, immunodepleted five times
Outline: (§1)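 PC-3 cells were grown in RPMI with 10% FBS, irradiated (4 Gy), and lysed 1 h later. Lysate was immunodepleted five times with antibody to L3MBTL1 or to 53BP1, with preimmune sera as control. Read-out was Western blot: SDS-PAGE, transfer to nitrocellulose, blocking in TBS (pH 7.4) with 5% nonfat milk and 0.1% Tween 20, primary antibody overnight at 4°C, secondary 1 h at room temperature.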

53BP1 = test: Immunodepletion of PC-3 lysate with 53BP1 antibody; format: binding; conditions: IR 4 Gy, 1 hour, immunodepleted five times
Outline: as §1

[4] = molecular target: SPOP MATH domain (residues 28 to 164) D140G (human, UniProt O43791 28-164, D140G); test: crystal structure
Sequence of SPOP MATH domain (residues 28 to 164) D140G (O43791 28-164 D140G): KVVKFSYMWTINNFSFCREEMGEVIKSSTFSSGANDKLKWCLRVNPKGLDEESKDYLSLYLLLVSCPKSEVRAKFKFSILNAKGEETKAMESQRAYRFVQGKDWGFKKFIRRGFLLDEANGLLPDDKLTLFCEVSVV

## O=c1cc(-c2cccc3c2Sc2ccccc2S3)oc(N2CCOCC2)c1 [ATM kinase inhibitor]
SPOP-53BP1 interaction [1]
  effect on SPOP-53BP1 interaction: attenuated the SPOP-53BP1 interaction

## CC[C@@]1(O)C(=O)OCc2c1cc1n(c2=O)Cc2cc3ccccc3nc2-1 [CPT, camptothecin]
SPOP-53BP1 interaction [2]
  effect on SPOP-53BP1 interaction: markedly enhanced
53BP1 polyubiquitination
  effect on SPOP-induced polyubiquitination of 53BP1: enhanced SPOP-induced polyubiquitination of 53BP1
[3]
  effect on SPOP-increased 53BP1 FFR polyubiquitination: this effect was enhanced by CPT treatment
BPH1 cells
  number of intrachromosomal breaks per cell: marked increase in the number of intrachromosomal breaks per cell

## NPL4: valosin-containing protein/p97 cofactor NPL4
L3MBTL1
  fraction of NPL4 bound to L3MBTL1: approximately 33%
53BP1
  fraction of NPL4 bound to 53BP1: approximately 10%

## PATPTASSSSSTTPT (peptide, UniProt Q12888 1636-1650, looked up) [53BP1 SBM synthetic peptide (residues 1636 to 1650)]
[4]
  binding result: binds
